Assay results published in ChEMBL document CHEMBL1275306, “Synthesis and cytotoxicity evaluation of 1-[3-(9H-carbazol-4-yloxy)-2-hydroxypropyl]-3-aryl-1H-pyrazole-5-carboxylic acid derivatives” (Eur J Med Chem, 2010).
The source made the active and inactive calls.

Tests used:
Assay type in all cases: functional, cell-based
MCF7 [1] = experiment: Cytotoxicity against human MCF7 cells after 48 hrs by SRB assay
In short: (§1)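 Cells grown in minimal essential medium with 10% FBS, penicillin and streptomycin, then exposed in triplicate to […] test agent or doxorubicin for 48 h at 37 °C under 5% CO2. Cells fixed with cold TCA, stained with 0.4% SRB in 1% acetic acid; bound dye dissolved in buffer, OD read at 565 nm. Viability expressed as % of untreated cells; IC50 by non-linear regression.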

SK-N-SH [2] = experiment: Cytotoxicity against human SK-N-SH cells at 0.5 uM after 48 hrs by SRB assay
A549 [3] = experiment: Cytotoxicity against human A549 cells at 0.1 to 5 uM by SRB assay; conditions: TDE = time-dependent effect; in short: as §1
SK-N-SH [4] = experiment: Cytotoxicity against human SK-N-SH cells after 48 hrs by SRB assay; in short: as §1
A549 [5] = experiment: Cytotoxicity against human A549 cells after 48 hrs by SRB assay; in short: as §1
MCF7 [6] = experiment: Cytotoxicity against human MCF7 cells at 0.1 to 5 uM by SRB assay; conditions: TDE = time-dependent effect; in short: as §1
SK-N-SH [7] = experiment: Cytotoxicity against human SK-N-SH cells at 0.1 to 5 uM by SRB assay; conditions: TDE = time-dependent effect; in short: as §1
SK-N-SH [8] = experiment: Cytotoxicity against human SK-N-SH cells at 0.1 uM after 48 hrs by SRB assay; in short: as §1
SK-N-SH [9] = experiment: Cytotoxicity against human SK-N-SH cells at 5 uM after 48 hrs by SRB assay; in short: as §1

Measured: Activity

O=C(O)c1cc(-c2ccc([N+](=O)[O-])cc2)nn1CC(O)COc1cccc2[nH]c3ccccc3c12 (stereo not drawn)
active: MCF7 [1] Dose-dependent effect | SK-N-SH [2] | A549 [3] tde | SK-N-SH [4] Dose-dependent effect | A549 [5] Dose-dependent effect | MCF7 [6] tde | SK-N-SH [7] tde

COc1cccc(-c2cc(C(=O)O)n(CC(O)COc3cccc4[nH]c5ccccc5c34)n2)c1 (stereo not drawn)
active: MCF7 [1] Dose-dependent effect | SK-N-SH [2] | A549 [3] tde | SK-N-SH [4] Dose-dependent effect | A549 [5] Dose-dependent effect | MCF7 [6] tde | SK-N-SH [7] tde

COc1cccc2c1C(=O)c1c(O)c3c(c(O)c1C2=O)C[C@@](O)(C(=O)CO)C[C@@H]3O[C@H]1C[C@H](N)[C@H](O)[C@H](C)O1
active: MCF7 [1] Dose-dependent effect | A549 [3] tde | SK-N-SH [4] Dose-dependent effect | A549 [5] Dose-dependent effect | MCF7 [6] tde | SK-N-SH [7] tde

Cc1ccc(-c2cc(C(=O)O)n(CC(O)COc3cccc4[nH]c5ccccc5c34)n2)cc1 (stereo not drawn)
active: MCF7 [1] Dose-dependent effect | SK-N-SH [2] | A549 [3] tde | SK-N-SH [4] Dose-dependent effect | A549 [5] Dose-dependent effect | MCF7 [6] tde | SK-N-SH [7] tde

Cc1cccc(-c2cc(C(=O)O)n(CC(O)COc3cccc4[nH]c5ccccc5c34)n2)c1 (stereo not drawn)
active: SK-N-SH [8] | MCF7 [1] Dose-dependent effect | SK-N-SH [2] | A549 [3] tde | SK-N-SH [4] Dose-dependent effect | SK-N-SH [9] | A549 [5] Dose-dependent effect | MCF7 [6] tde | SK-N-SH [7] tde

COc1ccc(-c2cc(C(=O)O)n(CC(O)COc3cccc4[nH]c5ccccc5c34)n2)cc1 (stereo not drawn)
active: MCF7 [1] Dose-dependent effect | SK-N-SH [2] | A549 [3] tde | SK-N-SH [4] Dose-dependent effect | SK-N-SH [9] | A549 [5] Dose-dependent effect | MCF7 [6] tde | SK-N-SH [7] tde

O=C(O)c1cc(-c2cccc([N+](=O)[O-])c2)nn1CC(O)COc1cccc2[nH]c3ccccc3c12 (stereo not drawn)
active: MCF7 [1] Dose-dependent effect | SK-N-SH [2] | A549 [3] tde | SK-N-SH [4] Dose-dependent effect | A549 [5] Dose-dependent effect | MCF7 [6] tde | SK-N-SH [7] tde

O=C(O)c1cc(-c2ccccc2[N+](=O)[O-])nn1CC(O)COc1cccc2[nH]c3ccccc3c12 (stereo not drawn)
active: MCF7 [1] Dose-dependent effect | SK-N-SH [2] | A549 [3] tde | SK-N-SH [4] Dose-dependent effect | A549 [5] Dose-dependent effect | MCF7 [6] tde | SK-N-SH [7] tde
